Test results published in ChEMBL document CHEMBL2311282, “Asymmetric synthesis and anti-protozoal activity of the 8,4'-oxyneolignans virolin, surinamensin and analogues” (Eur J Med Chem, 2013).
Converted amounts (≈) assume the structure as drawn.

What was measured:
Leishmania donovani = test: Anti-protozoal activity against Leishmania donovani MHOM-ET-67/L82 amastigotes after 72 hrs by Alamar blue assay; assay type: functional, organism-based; conditions: MHOM-ET-67/L82, 72 h
[1] = Toxicity against rat L6 cells after 72 hrs by Alamar blue assay; assay type: cell-based
Method in brief: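 Cytotoxicity was measured on the L6 rat skeletal myoblast cell line, with podophyllotoxin as the positive control.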

Plasmodium falciparum = test: Anti-protozoal activity against Plasmodium falciparum K1 IEF stage after 72 hrs by [3H]hypoxanthine incorporation assay; assay type: functional, organism-based
Method in brief: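 P. falciparum K1 strain was tested at the IEF stage, with chloroquine as the positive control.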

Row | Structure (SMILES) | IC50 (Leishmania donovani) [µg/mL] | IC50 at 72 h [1] [µg/mL] | IC50 (Plasmodium falciparum) [µg/mL]
1 | COc1ccc([C@H](O)[C@@H](C)Oc2ccc(Br)cc2OC)cc1 | 4.79 (≈ 13 µM) | 13.5 (≈ 36.8 µM) | 4.31 (≈ 11.7 µM)
2 | COc1ccc([C@@H](O)[C@@H](C)Oc2ccc(Br)cc2OC)cc1OC | 10.8 (≈ 27.2 µM) | 20.9 (≈ 52.6 µM) | 2.5 (≈ 6.29 µM)
3 | COc1cc(Br)ccc1O[C@H](C)[C@H](O)c1ccc2c(c1)OCO2 | 9.2 (≈ 24.1 µM) | 48.2 (≈ 126 µM) | 10.8 (≈ 28.3 µM)
4 | COc1cc(Br)ccc1O[C@H](C)[C@@H](O)c1cc(OC)c(OC)c(OC)c1 | 11.3 (≈ 26.4 µM) | 20.3 (≈ 47.5 µM) | 8.47 (≈ 19.8 µM)
5 | COc1ccc(C(=O)[C@@H](C)Oc2ccc(Br)cc2OC)cc1OC | 12.1 (≈ 30.6 µM) | 41.6 (≈ 105 µM) | 3.12 (≈ 7.89 µM)
6 | C/C=C/c1ccc(O[C@H](C)[C@@H](O)c2ccccc2)c(OC)c1 | 2.29 (≈ 7.67 µM) | 11.9 (≈ 39.9 µM) | 3.23 (≈ 10.8 µM)
7 | C/C=C/c1ccc(O[C@H](C)[C@@H](O)c2ccc(OC)cc2)c(OC)c1 | 5.54 (≈ 16.9 µM) | 15.5 (≈ 47.2 µM) | 1.33 (≈ 4.05 µM)
8 | C/C=C/c1ccc(O[C@H](C)[C@@H](O)c2ccc3c(c2)OCO3)c(OC)c1 | 6.82 (≈ 19.9 µM) | 15.3 (≈ 44.7 µM) | 4.59 (≈ 13.4 µM)
9 | C/C=C/c1ccc(O[C@H](C)[C@H](O)c2ccc3c(c2)OCO3)c(OC)c1 | 10.2 (≈ 29.8 µM) | 14.7 (≈ 42.9 µM) | 1.73 (≈ 5.05 µM)
10 | COc1cc(-c2ccccc2)ccc1O[C@H](C)[C@@H](O)c1ccccc1 | 2.48 (≈ 7.42 µM) | 11.2 (≈ 33.5 µM) | 5.99 (≈ 17.9 µM)
11 | COCO[C@H](c1ccc(OC)c(OC)c1)[C@@H](C)Oc1ccc(Br)cc1OC | 60.3 (≈ 137 µM) | 50.6 (≈ 115 µM) | 49.3 (≈ 112 µM)
12 | C/C=C/c1ccc(O[C@H](C)[C@@H](OCOC)c2ccccc2)c(OC)c1 | 52.5 (≈ 153 µM) | 52.3 (≈ 153 µM) | 47.3 (≈ 138 µM)
13 | C/C=C/c1ccc(O[C@H](C)[C@@H](O)c2ccc(OC)c(OC)c2)c(OC)c1 | 10.6 (≈ 29.6 µM) | 13.2 (≈ 36.8 µM) | 1.71 (≈ 4.77 µM)
14 | CCN(CC)CCCC(C)Nc1ccnc2cc(Cl)ccc12 (stereo unspecified) [CHLOROQUINE] |  |  | 0.54 (≈ 1.69 µM)
15 | CCCCCCCCCCCCCCCCOP(=O)([O-])OCC[N+](C)(C)C [MILTEFOSINE] | 0.144 (≈ 0.353 µM) |  | 
